{"data": "Published values from different studies", "target": "Receptor tyrosine-protein kinase erbB-4 (ERBB4, Homo sapiens, UniProt Q15303)", "note": "Lines come from different studies, so protocols differ."}
{"SMILES": "O=C(N[C@H]1CCCCC/C=C\\C2C[C@@]2(C(=O)O)NC(=O)[C@@H]2C[C@@H](Oc3ccncc3)CN2C1=O)OC1CCCC1 (stereo partly shown)", "read-out": "binding", "technique": "competition with immobilised ligand", "concentration": "1 µM", "remaining binding [%]": 100}
{"SMILES": "O=C(c1ccc(Nc2nccc(-c3cc4ccccc4s3)n2)cc1)N1CCC(N2CCCC2)CC1", "read-out": "binding", "technique": "competition with immobilised ligand", "concentration": "1 µM", "remaining binding [%]": 93}
{"SMILES": "CCCCN(CCCC)C(=O)CN1C[C@@H](c2cc(OC)c3c(c2)OCO3)[C@H](C(=O)O)[C@H]1CC(C)(C)CCC", "read-out": "cell-free assay", "technique": "competition with immobilised ligand", "concentration": "1 µM", "remaining binding [%]": 95}
{"SMILES": "CN(C)c1nccc(-c2cnn3ncccc23)n1", "read-out": "binding", "concentration": "1 µM", "remaining binding [%]": 81}
{"SMILES": "CC(C)(C)c1ccc(-c2nc(CBr)nn2-c2cccc(O)c2)cc1", "read-out": "cell-free assay", "technique": "competition with immobilised ligand", "concentration": "10 µM", "remaining binding [%]": 88}
{"SMILES": "COc1cc(-c2cn(C3CCc4c(F)cccc4N(CC(F)(F)F)C3=O)nn2)ccc1-n1cnc(C)c1 (stereo not shown)", "read-out": "cell-free assay", "technique": "competition with immobilised ligand", "concentration": "1 µM", "remaining binding [%]": 100}
{"SMILES": "Nc1ncc2c(n1)-c1c([nH]c3ccc(C#CC4CC4)cc13)CCCC2", "read-out": "binding", "technique": "competition with immobilised ligand", "concentration": "1 µM", "remaining binding [%]": 100}
{"SMILES": "N[C@@H]1CCN(c2nccc(-c3cnn4ncccc34)n2)C1", "read-out": "binding", "concentration": "1 µM", "remaining binding [%]": 100}
{"SMILES": "COc1cnc(Nc2cccc(S(N)(=O)=O)c2)nc1N1CCN(c2ccccc2)C(=O)C1", "read-out": "binding", "technique": "competition with immobilised ligand", "concentration": "1 µM", "remaining binding [%]": 100}
{"SMILES": "O=C(NCC1CCOCC1)c1n[nH]cc1NC(=O)c1c(F)cccc1F", "read-out": "binding", "technique": "competition with immobilised ligand", "concentration": "1 µM", "remaining binding [%]": 100}
{"SMILES": "c1cnn2ncc(-c3ccnc(N4CCC45COC5)n3)c2c1", "read-out": "binding", "concentration": "1 µM", "remaining binding [%]": 76}
{"SMILES": "COc1ccc2c(c1)O[C@H](c1ccc(OC)c(OC)c1)C[C@@H]2NC(=O)C1(c2ccc3c(c2)OC(F)(F)O3)CC1", "read-out": "cell-free assay", "technique": "competition with immobilised ligand", "concentration": "1 µM", "remaining binding [%]": 94}
{"SMILES": "O=C(c1ccc(Nc2ncc(Cl)c(-c3cc4ccccc4s3)n2)cc1)N1CCC(N2CCCC2)CC1", "read-out": "binding", "technique": "competition with immobilised ligand", "concentration": "1 µM", "remaining binding [%]": 98}
{"SMILES": "C[C@@H]1CCN(c2nccc(-c3cnn4ncccc34)n2)C1", "read-out": "binding", "concentration": "1 µM", "remaining binding [%]": 79}
{"SMILES": "Cc1cnc(Nc2ccc(C(=O)N3CCC(N4CCCC4)CC3)cc2)nc1-c1cc2ccccc2s1", "read-out": "binding", "technique": "competition with immobilised ligand", "concentration": "1 µM", "remaining binding [%]": 84}
{"SMILES": "COc1ncc2cc3ccccc3nc2c1C#N", "read-out": "cell-free assay", "technique": "competition with immobilised ligand", "concentration": "5 µM", "remaining binding [%]": 96}
{"SMILES": "Cc1cnn2ncc(-c3ccnc(N(C)C)n3)c2c1", "read-out": "binding", "concentration": "1 µM", "remaining binding [%]": 65}
{"SMILES": "C[C@@H](c1ccc(-n2cnc3c(N)ncnc32)cc1)N1CCc2nn(C)c(Cc3ccccc3)c2C1=O", "read-out": "binding", "technique": "competition with immobilised ligand", "concentration": "0.1 µM", "remaining binding [%]": 73}
{"SMILES": "CN(C)C(=O)Cn1cc(-c2nc(C3(c4ccc(-c5cnc(N)nc5)cc4)CC3)no2)cn1", "read-out": "cell-free assay", "technique": "competition with immobilised ligand", "concentration": "1 µM", "remaining binding [%]": 100}
{"SMILES": "COc1cnc(Nc2cccc(S(N)(=O)=O)c2)nc1N1CCN(c2ccccc2)CC1", "read-out": "binding", "technique": "competition with immobilised ligand", "concentration": "1 µM", "remaining binding [%]": 86}
{"SMILES": "CN(CCCC(F)(F)F)c1nccc(-c2cnn3ncccc23)n1", "read-out": "binding", "concentration": "1 µM", "remaining binding [%]": 72}
{"SMILES": "N#CC1(c2ccccn2)CCN(Cc2cc(C(=O)N3CCCC3)c(=O)n3ccccc23)CC1", "read-out": "cell-free assay", "technique": "competition with immobilised ligand", "concentration": "1 µM", "remaining binding [%]": 85}
